Source: ChEMBL document CHEMBL4765226, “Identification of a Human Toll-Like Receptor (TLR) 8-Specific Agonist and a Functional Pan-TLR Inhibitor in 2-Aminoimidazoles” (J Med Chem, 2016)
Active and inactive are the calls of the source.

Experiments:
[1] = target: T1, Toll-like receptor 8 (Homo sapiens) (UniProt Q9NR97); test: Agonist activity at TLR8 in human PBMC cells assessed as induction of TNFalpha production incubated for 16 hrs by immunoassay; assay type: cell-based; details: filed as agonist
T1 sequence (whole entry): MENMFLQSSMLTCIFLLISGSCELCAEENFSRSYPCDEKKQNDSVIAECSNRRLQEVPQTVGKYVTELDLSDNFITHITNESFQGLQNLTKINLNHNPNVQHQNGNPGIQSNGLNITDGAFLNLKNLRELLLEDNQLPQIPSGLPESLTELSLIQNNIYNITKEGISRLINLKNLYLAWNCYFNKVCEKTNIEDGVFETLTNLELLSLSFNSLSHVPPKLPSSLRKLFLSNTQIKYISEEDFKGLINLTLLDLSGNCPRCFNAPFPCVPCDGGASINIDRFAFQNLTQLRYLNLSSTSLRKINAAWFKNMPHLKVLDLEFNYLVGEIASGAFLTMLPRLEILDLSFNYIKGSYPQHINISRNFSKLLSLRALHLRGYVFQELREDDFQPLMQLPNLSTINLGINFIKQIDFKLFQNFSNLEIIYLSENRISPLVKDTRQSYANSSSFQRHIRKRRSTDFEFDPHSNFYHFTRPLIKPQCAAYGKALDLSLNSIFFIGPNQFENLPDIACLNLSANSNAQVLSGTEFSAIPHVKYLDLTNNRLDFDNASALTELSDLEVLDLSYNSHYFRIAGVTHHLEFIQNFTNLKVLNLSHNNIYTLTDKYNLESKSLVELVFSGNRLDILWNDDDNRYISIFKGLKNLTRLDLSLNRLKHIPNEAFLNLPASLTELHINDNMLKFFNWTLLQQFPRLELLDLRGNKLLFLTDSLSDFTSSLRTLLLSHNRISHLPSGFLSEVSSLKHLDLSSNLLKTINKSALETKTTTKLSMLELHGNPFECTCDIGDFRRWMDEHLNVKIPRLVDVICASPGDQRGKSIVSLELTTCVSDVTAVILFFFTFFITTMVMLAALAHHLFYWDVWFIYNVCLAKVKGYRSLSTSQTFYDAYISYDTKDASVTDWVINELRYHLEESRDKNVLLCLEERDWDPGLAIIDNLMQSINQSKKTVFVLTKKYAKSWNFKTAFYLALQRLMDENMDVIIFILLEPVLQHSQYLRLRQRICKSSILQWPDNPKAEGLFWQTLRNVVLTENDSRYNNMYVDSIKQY
How it was run: (§1)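 Fresh human PBMCs isolated from venous blood, plated at 10^5 cells in 100 µL per well and stimulated for 16 h with graded concentrations of compound. Supernatants were collected by centrifugation and assayed in duplicate with a multiplexed cytokine/chemokine magnetic bead array.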

[2] = target: T1, Toll-like receptor 8 (Homo sapiens); test: Agonist activity at TLR8 in human PBMC cells assessed as induction of IL-1beta production incubated for 16 hrs by immunoassay; assay type: cell-based; details: filed as agonist; how it was run: as §1
[3] = target: T1, Toll-like receptor 8 (Homo sapiens); test: Agonist activity at TLR8 in human PBMC cells assessed as induction of IL-6 production incubated for 16 hrs by immunoassay; assay type: cell-based; details: filed as agonist; how it was run: as §1
[4] = target: T1, Toll-like receptor 8 (Homo sapiens); test: Agonist activity at TLR8 in human PBMC cells assessed as induction of IL-12p40 production incubated for 16 hrs by immunoassay; assay type: cell-based; details: filed as agonist; how it was run: as §1
[5] = target: T1, Toll-like receptor 8 (Homo sapiens); test: Agonist activity at TLR8 in human PBMC cells assessed as induction of IFNgamma production incubated for 16 hrs by immunoassay; assay type: cell-based; details: filed as agonist; how it was run: as §1
[6] = target: T1, Toll-like receptor 8 (Homo sapiens); test: Agonist activity at TLR8 in human PBMC cells assessed as induction of MCP1 production incubated for 16 hrs by immunoassay; assay type: cell-based; details: filed as agonist; how it was run: as §1
[7] = target: T1, Toll-like receptor 8 (Homo sapiens); test: Agonist activity at TLR8 in human PBMC cells assessed as induction of MIP-1alpha production incubated for 16 hrs by immunoassay; assay type: cell-based; details: filed as agonist; how it was run: as §1
[8] = target: T1, Toll-like receptor 8 (Homo sapiens); test: Agonist activity at TLR8 in human PBMC cells assessed as induction of MIP-1beta production incubated for 16 hrs by immunoassay; assay type: cell-based; details: filed as agonist; how it was run: as §1
[9] = target: T1, Toll-like receptor 8 (Homo sapiens); test: Agonist activity at TLR8 in human monocytes assessed as induction of NF-kappaB phosphorylation measured after 15 mins in presence of 10% FBS by Alexa fluor 647 dye based flow cytometry analysis; assay type: cell-based; details: Monocyte, filed as agonist, in the assay text read “PE-Cy7 dye” for “Alexa fluor 647 dye”
How it was run: (§2)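 Whole human blood with anticoagulant was added to serial compound dilutions in RPMI with 10% FBS and held at 37 °C for 15 min. Samples were lysed and fixed three times, permeabilized in ice-cold methanol for 30 min, then stained on ice for 60 min with anti-NF-κB p65-PECy7, p38MAPK-PE and ERK1/2-AlexaFluor 647. Flow cytometry acquired 100,000 gated events; monocytes and polymorphonuclear cells were gated.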

[10] = target: T1, Toll-like receptor 8 (Homo sapiens); test: Agonist activity at TLR8 in human polymorphonuclear leucocyte cells assessed as induction of NF-kappaB phosphorylation measured after 15 mins in presence of 10% FBS by Alexa fluor 647 dye based flow cytometry analysis; assay type: tissue-based; details: filed as agonist, in the assay text read “PE-Cy7 dye” for “Alexa fluor 647 dye”; how it was run: as §2

Measured: Activity

CCCCCn1c(N)nc2c(C)cccc21
active: [1] | [2] | [3] | [4] | [5] | [6] | [7] | [8] | [9] Dose-dependent effect | [10] Dose-dependent effect

CCCCCc1cc2ccccc2nc1N
active: [9] Dose-dependent effect | [10] Dose-dependent effect

CCCCCc1cc2c(CCCCCN)cccc2nc1N
active: [9] Dose-dependent effect | [10] Dose-dependent effect
